Experimental data published in paper PMC4708961 (Drug Design, Development and Therapy, 2016).

Columns and labels:
ACE = target: T1, ACE (Oryctolagus cuniculus, UniProt P12822); experiment: In vitro ACE inhibition assay; assay type: biochemical; conditions: IC50, ACE from rabbit lung acetone powder; substrate HHL
T1 sequence (P12822 34-1310): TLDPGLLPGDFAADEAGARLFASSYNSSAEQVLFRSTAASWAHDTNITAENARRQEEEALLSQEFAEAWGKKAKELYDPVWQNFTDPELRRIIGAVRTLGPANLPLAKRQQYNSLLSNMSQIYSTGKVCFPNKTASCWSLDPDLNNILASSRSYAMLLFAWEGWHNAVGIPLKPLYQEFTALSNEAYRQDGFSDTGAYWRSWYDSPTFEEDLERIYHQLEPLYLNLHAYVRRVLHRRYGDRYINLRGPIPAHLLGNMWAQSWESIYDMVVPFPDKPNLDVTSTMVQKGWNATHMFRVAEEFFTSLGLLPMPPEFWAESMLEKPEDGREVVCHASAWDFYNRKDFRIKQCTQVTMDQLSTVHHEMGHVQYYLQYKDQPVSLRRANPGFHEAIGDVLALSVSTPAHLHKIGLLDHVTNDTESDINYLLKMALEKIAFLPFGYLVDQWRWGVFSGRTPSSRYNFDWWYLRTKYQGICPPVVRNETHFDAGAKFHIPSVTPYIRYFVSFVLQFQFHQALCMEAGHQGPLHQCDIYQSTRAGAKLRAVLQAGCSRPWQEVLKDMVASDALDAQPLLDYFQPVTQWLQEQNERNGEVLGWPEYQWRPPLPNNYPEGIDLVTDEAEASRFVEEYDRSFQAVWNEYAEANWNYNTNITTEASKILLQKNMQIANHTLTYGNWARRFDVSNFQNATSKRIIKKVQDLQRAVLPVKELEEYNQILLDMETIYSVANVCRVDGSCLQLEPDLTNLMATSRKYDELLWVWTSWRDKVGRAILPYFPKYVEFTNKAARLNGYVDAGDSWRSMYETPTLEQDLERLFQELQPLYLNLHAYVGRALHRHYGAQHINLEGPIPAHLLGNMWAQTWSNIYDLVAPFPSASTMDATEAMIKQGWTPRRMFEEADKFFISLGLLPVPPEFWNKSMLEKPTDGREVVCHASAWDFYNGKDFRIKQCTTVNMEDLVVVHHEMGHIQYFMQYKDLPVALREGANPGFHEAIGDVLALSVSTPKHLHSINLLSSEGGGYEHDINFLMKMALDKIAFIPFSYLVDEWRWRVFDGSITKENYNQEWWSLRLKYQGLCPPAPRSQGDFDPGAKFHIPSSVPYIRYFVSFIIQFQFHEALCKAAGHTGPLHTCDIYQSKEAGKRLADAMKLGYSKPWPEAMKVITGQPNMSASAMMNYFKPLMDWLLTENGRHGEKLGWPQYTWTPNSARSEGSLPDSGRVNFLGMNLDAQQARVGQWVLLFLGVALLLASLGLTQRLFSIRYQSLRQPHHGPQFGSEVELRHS

NO donor activity = conditions: 100 μmol, phosphate buffer pH 7.4, 5 mM L-cysteine, 3 hours at 37°C
Outline: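 Test compound in DMSO (100 μmol) was added to 50 mM phosphate buffer pH 7.4 with 5 mM L-cysteine hydrochloride and held 3 h at 37°C. Griess reagent was then added, and absorbance at 550 nm was read after 20 min against a 5–50 μM sodium nitrite calibration curve. Release was expressed as mol nitrite detected per mol test compound ×100.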

[1] = Bioavailability study after oral administration in mice; assay type: in vivo
Outline: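 Swiss Webster mice aged 20–25 weeks, in control and test groups (n=5), were dosed orally by dosing needle at 3 mg per 30 g body weight; a comparator group received 2 g/kg orally. Plasma was precipitated with 40% methanol and spun at 14,000 rpm for 10 min. The supernatant was run on RP-Amide HPLC (50 mmol/L NaH2PO4 pH 4.3 to 70% acetonitrile gradient, 0.7 mL/min) with electrochemical detection.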

isolated rat hearts = experiment: Vasodilator activity on isolated rat hearts; conditions: 10 μg test compound
[2] = experimental rats; cited from earlier work
[3] = mice, 3 mg per 30 g body weight
[4] = isolated rat heart, BaCl2-induced reduction

CCCN1C/C(=C\c2ccc(O)c(O)c2)C(=O)/C(=C/c2ccc(O)c(O)c2)C1 [Compound 4f, (3E,5E)-3,5-bis(3,4-dihydroxybenzylidene)-1-propylpiperidin-4-one]
IC50 (ACE): 20.1 µM

CCCCCN1C/C(=C\c2cc(OC)c(OC)c(OC)c2)C(=O)/C(=C/c2cc(OC)c(OC)c(OC)c2)C1 [Compound 4l, (3E,5E)-1-pentyl-3,5-bis(3,4,5-trimethoxybenzylidene) piperidin-4-one]
IC50 (ACE): 6.65 µM | NO donor activity (percentage of NO2) (NO donor activity): highest donor activity

CCCN1C/C(=C\c2cc(OC)c(OC)c(OC)c2)C(=O)/C(=C/c2cc(OC)c(OC)c(OC)c2)C1 [Compound 4j, (3E,5E)-1-propyl-3,5-bis(3,4,5-trimethoxybenzylidene) piperidin-4-one]
IC50 (ACE): 1.23 µM | in vivo bioavailability ([1]; mice): better in vivo bioavailability compared with curcumin | plasma concentration [1, 3]: 35 µM | time until first detected in plasma [1, 3]: 10 min

CCCCN1C/C(=C\c2ccc([N+](=O)[O-])cc2)C(=O)/C(=C/c2ccc([N+](=O)[O-])cc2)C1 [Compound 4o, (3E,5E)-1-butyl-3,5-bis(4-nitrobenzylidene)piperidin-4-one]
IC50 (ACE): 131 µM

CCCCCN1C/C(=C\c2ccc(O)c(O)c2)C(=O)/C(=C/c2ccc(O)c(O)c2)C1 [Compound 4h, (3E,5E)-3,5-bis(3,4-dihydroxybenzylidene)-1-pentylpiperidin-4-one]
IC50 (ACE): 48.6 µM

CCCCN1C/C(=C\c2cc(OC)c(OC)c(OC)c2)C(=O)/C(=C/c2cc(OC)c(OC)c(OC)c2)C1 [Compound 4k, (3E,5E)-1-butyl-3,5-bis(3,4,5-trimethoxybenzylidene) piperidin-4-one]
IC50 (ACE): 4.45 µM

CCCCN1C/C(=C\c2ccc(O)c(O)c2)C(=O)/C(=C/c2ccc(O)c(O)c2)C1 [Compound 4g, (3E,5E)-1-butyl-3,5-bis(3,4-dihydroxybenzylidene) piperidin-4-one]
IC50 (ACE): 41.3 µM

CCCN1C/C(=C\c2ccccc2)C(=O)/C(=C/c2ccccc2)C1 [Compound 4b, (3E,5E)-3,5-dibenzylidene-1-propylpiperidin-4-one]
IC50 (ACE): 51.1 µM

CCN1C/C(=C\c2cc(OC)c(OC)c(OC)c2)C(=O)/C(=C/c2cc(OC)c(OC)c(OC)c2)C1 [Compound 4i, (3E,5E)-1-ethyl-3,5-bis(3,4,5-trimethoxybenzylidene) piperidin-4-one]
IC50 (ACE): 3.21 µM

CCN1C/C(=C\c2ccc(O)c(O)c2)C(=O)/C(=C/c2ccc(O)c(O)c2)C1 [Compound 4e, (3E,5E)-3,5-bis(3,4-dihydroxybenzylidene)-1-ethylpiperidin-4-one]
IC50 (ACE): 32.2 µM

CCN1C/C(=C\c2ccc([N+](=O)[O-])cc2)C(=O)/C(=C/c2ccc([N+](=O)[O-])cc2)C1 [Compound 4m, (3E,5E)-1-ethyl-3,5-bis(4-nitrobenzylidene)piperidin-4-one]
IC50 (ACE): 95.1 µM

CCCCN1C/C(=C\c2ccccc2)C(=O)/C(=C/c2ccccc2)C1 [Compound 4c, (3E,5E)-3,5-dibenzylidene-1-butylpiperidin-4-one]
IC50 (ACE): 64.4 µM

COc1cc(/C=C/C(=O)CC(=O)/C=C/c2ccc(O)c(OC)c2)ccc1O [curcumin]
heart rate (isolated rat hearts): did not result in any significant changes | cardiac output (isolated rat hearts; [4]): did not result in any significant changes | stroke volume (isolated rat hearts; [4]): did not result in any significant changes | NO donor activity (percentage of NO2) (NO donor activity): did not result in any significant changes | time until first observed in the blood ([1]; curcumin 2 g/kg): ~80 min | oral bioavailability [2]: very poor

CCN1C/C(=C\c2ccccc2)C(=O)/C(=C/c2ccccc2)C1 [Compound 4a, (3E,5E)-3,5-dibenzylidene-1-ethylpiperidin-4-one]
IC50 (ACE): 50.9 µM

CCCN1C/C(=C\c2ccc([N+](=O)[O-])cc2)C(=O)/C(=C/c2ccc([N+](=O)[O-])cc2)C1 [Compound 4n, (3E,5E)-3,5-bis(4-nitrobenzylidene)-1-propylpiperidin-4-one]
IC50 (ACE): 90.2 µM

CCCCCN1C/C(=C\c2ccccc2)C(=O)/C(=C/c2ccccc2)C1 [Compound 4d, (3E,5E)-3,5-dibenzylidene-1-pentylpiperidin-4-one]
IC50 (ACE): 78.5 µM

CCCCCN1C/C(=C\c2ccc([N+](=O)[O-])cc2)C(=O)/C(=C/c2ccc([N+](=O)[O-])cc2)C1 [Compound 4p, (3E,5E)-3,5-bis(4-nitrobenzylidene)-1-pentylpiperidin-4-one]
IC50 (ACE): 120 µM
